Activity calls are given as the source filed them. No cut-off for these calls is given here.
What was measured:
[1] = molecular target: Cannabinoid receptor 2 (Mus musculus) (UniProt P47936); test: Displacement of [3H]CP55940 from mouse CB2 receptor expressed in HEK293 cells by competition-equilibrium binding analysis; type: cell-based
In short: (§1)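 HEK293 cell membranes expressing mouse or human CB2; competition-equilibrium binding against [3H]CP-55,940.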

[2] = Stability in human plasma assessed as half life; type: ADME, cell-free
In short: (§2)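 Stability assessed as half-life in human, rat and mouse plasma and gastric fluid, and in human, rat and mouse liver microsomal preparations.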

[3] = Stability in mouse plasma assessed as half life; type: ADME, cell-free; in short: as §2
Homo sapiens [4] = species: Homo sapiens; test: Selectivity ratio of IC50 for human recombinant His-tagged MGL expressed in Escherichia coli BL21 DE3 cells to IC50 for human recombinant MBP-tagged FAAH expressed in Escherichia coli cells by fluorescence based assay
[5] = molecular target: T1, Fatty-acid amide hydrolase 1 (Rattus norvegicus, UniProt P97612); test: Inhibition of rat recombinant His/GST-tagged FAAH expressed in Escherichia coli cells using AAMCA as substrate incubated for 15 mins followed by substrate addition and measured after every 20 mins for 4 hrs by fluorescence based assay
T1 sequence (P97612 whole entry): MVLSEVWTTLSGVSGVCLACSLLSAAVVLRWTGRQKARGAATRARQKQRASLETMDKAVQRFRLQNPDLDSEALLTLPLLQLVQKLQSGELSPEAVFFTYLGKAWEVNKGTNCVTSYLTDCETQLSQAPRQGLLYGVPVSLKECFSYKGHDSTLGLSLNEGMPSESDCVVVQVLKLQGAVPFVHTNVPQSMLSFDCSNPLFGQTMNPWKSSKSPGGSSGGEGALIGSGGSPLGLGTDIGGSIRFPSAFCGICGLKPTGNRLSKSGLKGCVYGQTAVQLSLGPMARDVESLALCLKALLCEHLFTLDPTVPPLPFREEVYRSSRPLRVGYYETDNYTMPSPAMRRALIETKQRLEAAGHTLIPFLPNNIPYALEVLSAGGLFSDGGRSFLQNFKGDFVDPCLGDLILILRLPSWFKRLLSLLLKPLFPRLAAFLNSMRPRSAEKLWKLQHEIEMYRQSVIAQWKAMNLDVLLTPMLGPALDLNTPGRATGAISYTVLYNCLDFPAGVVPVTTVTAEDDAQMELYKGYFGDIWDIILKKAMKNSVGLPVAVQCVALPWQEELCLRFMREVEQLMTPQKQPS
In short: (§3)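 Fluorescent enzyme assay in throughput format. Human recombinant FAAH or purified rat FAAH used arachidonoyl 7-amino-4-methylcoumarin amide as substrate; human recombinant MGL was run by a similar fluorometric procedure.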

[6] = molecular target: Cannabinoid receptor 1 (Rattus norvegicus) (UniProt P20272); test: Displacement of [3H]CP55940 from CB1 receptor in rat brain by competition-equilibrium binding analysis
Target sequence in this assay (P20272 whole entry, looked up): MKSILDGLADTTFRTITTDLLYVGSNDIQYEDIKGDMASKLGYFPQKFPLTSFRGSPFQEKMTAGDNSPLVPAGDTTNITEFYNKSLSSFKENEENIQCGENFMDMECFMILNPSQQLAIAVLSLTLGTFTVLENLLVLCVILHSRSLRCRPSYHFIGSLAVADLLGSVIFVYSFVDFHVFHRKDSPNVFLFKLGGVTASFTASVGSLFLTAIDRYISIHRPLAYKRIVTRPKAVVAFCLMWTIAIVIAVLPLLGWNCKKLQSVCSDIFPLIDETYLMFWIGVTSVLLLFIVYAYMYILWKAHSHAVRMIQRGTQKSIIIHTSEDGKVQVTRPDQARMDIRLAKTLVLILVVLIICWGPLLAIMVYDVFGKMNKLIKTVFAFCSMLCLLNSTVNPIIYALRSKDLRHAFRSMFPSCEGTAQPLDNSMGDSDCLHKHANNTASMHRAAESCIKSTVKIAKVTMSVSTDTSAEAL

[7] = Stability in mouse gastric fluid assessed as half life; type: ADME, tissue-based, Gastric juice; in short: as §2
[8] = Stability in mouse liver microsomes assessed as half life; type: ADME, Microsome; in short: as §2
[9] = Selectivity ratio of IC50 for human recombinant His-tagged MGL expressed in Escherichia coli BL21 DE3 cells to IC50 for rat recombinant His/GST-tagged FAAH expressed in Escherichia coli cells by fluorescence based assay
[10] = Stability in rat liver microsomes assessed as half life; type: ADME, Microsome; in short: as §2
[11] = Selectivity ratio of IC50 for human full length ABHD6 expressed in Escherichia coli cells to IC50 for rat recombinant His/GST-tagged FAAH expressed in Escherichia coli cells by fluorescence based assay
[12] = Stability in rat gastric fluid assessed as half life; type: ADME, tissue-based, Gastric juice; in short: as §2
[13] = molecular target: Cannabinoid receptor 2 (Homo sapiens) (UniProt P34972); test: Displacement of [3H]CP55940 from human CB2 receptor expressed in HEK293 cells by competition-equilibrium binding analysis; type: cell-based; in short: as §1
[14] = Stability in rat plasma assessed as half life; type: ADME, cell-free; in short: as §2
[15] = molecular target: T2, Fatty-acid amide hydrolase 1 (Homo sapiens, UniProt O00519); test: Inhibition of human recombinant MBP-tagged FAAH expressed in Escherichia coli cells using AAMCA as substrate incubated for 15 mins followed by substrate addition and measured after every 20 mins for 4 hrs by fluorescence based assay; in short: as §3
T2 sequence (O00519 whole entry): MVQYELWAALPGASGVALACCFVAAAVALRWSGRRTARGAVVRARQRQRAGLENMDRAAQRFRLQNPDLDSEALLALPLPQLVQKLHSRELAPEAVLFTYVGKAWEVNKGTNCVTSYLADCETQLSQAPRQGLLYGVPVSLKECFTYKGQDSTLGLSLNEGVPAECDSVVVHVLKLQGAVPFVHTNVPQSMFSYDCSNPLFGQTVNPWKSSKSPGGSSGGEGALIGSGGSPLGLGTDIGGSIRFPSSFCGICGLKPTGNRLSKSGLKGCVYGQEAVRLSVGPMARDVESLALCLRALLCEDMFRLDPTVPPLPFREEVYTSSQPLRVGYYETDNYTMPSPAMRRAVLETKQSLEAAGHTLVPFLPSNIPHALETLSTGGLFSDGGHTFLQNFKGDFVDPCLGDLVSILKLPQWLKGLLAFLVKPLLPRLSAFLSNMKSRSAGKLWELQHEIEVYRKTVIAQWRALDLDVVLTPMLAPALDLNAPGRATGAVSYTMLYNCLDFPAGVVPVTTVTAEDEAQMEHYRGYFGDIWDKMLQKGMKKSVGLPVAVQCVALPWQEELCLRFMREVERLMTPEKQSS

Homo sapiens [16] = species: Homo sapiens; test: Selectivity ratio of IC50 for human full length ABHD6 expressed in Escherichia coli cells to IC50 for human recombinant MBP-tagged FAAH expressed in Escherichia coli cells by fluorescence based assay
[17] = molecular target: Cannabinoid receptor 1 (Rattus norvegicus) (UniProt P20272); test: Displacement of [3H]CP55940 from CB1 receptor in rat brain by competition-equilibrium binding analysis; type: tissue-based
In short: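 Rat brain membranes as CB1 source; competition-equilibrium binding against [3H]CP-55,940.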
Target sequence in this assay (P20272 whole entry): as the sequence (P20272 whole entry, looked up) above

[18] = Stability in human gastric fluid assessed as half life; type: ADME, tissue-based, Gastric juice; in short: as §2
Monoglyceride lipase = molecular target: T3, Monoglyceride lipase (Homo sapiens, UniProt Q99685); test: Inhibition of human recombinant His-tagged MGL expressed in Escherichia coli BL21 DE3 cells using AHMMCE as substrate preincubated with enzyme for 15 mins followed by substrate addition and measured after every 15 mins for 3 hrs by fluorescence based assay; in short: as §3
T3 sequence (Q99685 whole entry): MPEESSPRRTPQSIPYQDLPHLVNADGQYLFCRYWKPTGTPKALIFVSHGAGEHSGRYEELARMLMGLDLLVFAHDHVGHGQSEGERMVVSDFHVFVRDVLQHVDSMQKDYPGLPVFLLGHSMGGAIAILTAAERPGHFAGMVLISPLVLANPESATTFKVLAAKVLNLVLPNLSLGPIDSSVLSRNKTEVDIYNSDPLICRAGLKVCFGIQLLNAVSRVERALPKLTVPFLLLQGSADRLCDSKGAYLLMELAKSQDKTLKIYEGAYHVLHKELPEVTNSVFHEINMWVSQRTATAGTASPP

[19] = Stability in human liver microsomes assessed as half life; type: ADME, Microsome; in short: as §2

Sequence of Cannabinoid receptor 2 (Mus musculus) (P47936 whole entry): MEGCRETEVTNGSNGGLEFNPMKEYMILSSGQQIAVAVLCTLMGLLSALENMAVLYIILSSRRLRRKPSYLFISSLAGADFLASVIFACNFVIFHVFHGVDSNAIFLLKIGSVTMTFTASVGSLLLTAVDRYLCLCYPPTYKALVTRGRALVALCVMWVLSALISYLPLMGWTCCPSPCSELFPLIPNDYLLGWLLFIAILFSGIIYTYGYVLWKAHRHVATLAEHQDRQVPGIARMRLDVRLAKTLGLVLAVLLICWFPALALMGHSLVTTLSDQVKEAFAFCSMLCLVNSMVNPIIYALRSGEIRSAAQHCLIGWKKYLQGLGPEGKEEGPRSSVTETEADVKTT
Sequence of Cannabinoid receptor 2 (Homo sapiens) (P34972 whole entry): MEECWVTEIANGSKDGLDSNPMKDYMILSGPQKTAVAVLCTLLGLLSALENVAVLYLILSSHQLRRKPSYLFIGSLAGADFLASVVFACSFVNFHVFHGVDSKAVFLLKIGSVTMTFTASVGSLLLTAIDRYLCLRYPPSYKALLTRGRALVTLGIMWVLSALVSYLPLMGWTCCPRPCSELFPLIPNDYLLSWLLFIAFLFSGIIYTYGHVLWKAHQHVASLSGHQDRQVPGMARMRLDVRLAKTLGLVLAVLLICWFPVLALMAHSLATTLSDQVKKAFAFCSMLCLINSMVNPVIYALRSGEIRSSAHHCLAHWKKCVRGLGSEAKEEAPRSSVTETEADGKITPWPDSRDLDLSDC

Structure (SMILES)	Activity [1]	half-life [2] [min]	half-life [3] [min]	Ratio IC50 (Homo sapiens [4])	IC50 [5] [nM]	Activity [6]	half-life [7] [min]	half-life [8] [min]	Ratio IC50 [9]	half-life [10] [min]	Ratio IC50 [11]	half-life [12] [min]	Activity [13]	half-life [14] [min]	IC50 [15] [nM]	Ratio IC50 (Homo sapiens [16])	Activity [17]	half-life [18] [min]	IC50 (Monoglyceride lipase) [nM]	half-life [19] [min]
O=C(Oc1cccc(N2CCS(=O)(=O)CC2)c1)N1CCN(c2ccccc2)CC1	inactive	> 60	> 60	> 1000	8	inactive	> 60	15 to 25	> 1000	15 to 25	> 1000	> 60	inactive	> 60	15	> 1000	inactive	> 60	> 1000	15 to 25
CN1CCN(c2cccc(OC(=O)N3CCC(c4ccc(F)cc4)CC3)c2)CC1	inactive	> 60	> 60	> 1000	9.4	inactive	> 60	15 to 25	> 1000	15 to 25	> 1000	> 60	inactive	> 60	33.2	> 1000	inactive	> 60	> 1000	15 to 25
O=C(Oc1cccc(N2CCS(=O)(=O)CC2)c1)N1CCN(Cc2cccc(Oc3ccccc3)c2)CC1	inactive	> 60	> 60	> 1000	2.2	inactive	> 60	15 to 25	> 1000	15 to 25	> 1000	> 60	inactive	> 60	2.3	> 1000	inactive	> 60	> 1000	15 to 25
COc1ccc(N2CCN(C(=O)Oc3cccc(N4CCOCC4)c3)[C@H](C)C2)cc1	inactive	> 60	> 60	> 1000	5.2	inactive	> 60	15 to 25	> 1000	15 to 25	> 1000	> 60	inactive	> 60	4.1	> 1000	inactive	> 60	> 1000	15 to 25
C[C@@H]1CN(c2ccccc2)CCN1C(=O)Oc1cccc(N2CCS(=O)(=O)CC2)c1	inactive	> 60	> 60	> 1000	5.7	inactive	> 60	15 to 25	> 1000	15 to 25	> 1000	> 60	inactive	> 60	17.7	> 1000	inactive	> 60	> 1000	15 to 25
COc1ccc(N2CCN(C(=O)Oc3cccc(N4CCS(=O)(=O)CC4)c3)[C@H](C)C2)cc1	inactive	> 60	> 60	> 1000	7.4	inactive	> 60	15 to 25	> 1000	15 to 25	> 1000	> 60	inactive	> 60	11.1	> 1000	inactive	> 60	> 1000	15 to 25
CC1CN(c2ccccc2)CCN1C(=O)Oc1cccc(N2CCS(=O)(=O)CC2)c1 (stereo not given)	inactive	> 60	> 60	> 1000	5.5	inactive	> 60	15 to 25	> 1000	15 to 25	> 1000	> 60	inactive	> 60	2.6	> 1000	inactive	> 60	> 1000	15 to 25
O=C(Oc1cccc(N2CCS(=O)(=O)CC2)c1)N1CCC(c2ccc(OC(F)(F)F)cc2)CC1	inactive	> 60	> 60	> 1000	4	inactive	> 60	15 to 25	> 1000	15 to 25	> 1000	> 60	inactive	> 60	3.7	> 1000	inactive	> 60	> 1000	15 to 25
O=C(Oc1cccc(N2CCS(=O)(=O)CC2)c1)N1CCC(c2ccccc2)CC1	inactive	> 60	> 60	> 1000	6	inactive	> 60	15 to 25	> 1000	15 to 25	> 1000	> 60	inactive	> 60	8	> 1000	inactive	> 60	> 1000	15 to 25

From ChEMBL document CHEMBL4359929, “Piperidine and piperazine inhibitors of fatty acid amide hydrolase targeting excitotoxic pathology” (Bioorg Med Chem, 2019)
